Screens deposited in PubChem BioAssay by several laboratories.
Arr AP2 block = human beta-arrestin and AP2 interaction inhibition; FITC-arrestin peptide / GST-AP2 beads, flow cytometry; AP2 beta2 appendage carries R879A mutation; inhibition, % at 10 µM; actives 0.31% (n = 340,000); AID 504490;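 active means inhibition above a set limit, near 3 SD of compounds lacking own fluorescence, cut at about 54% in these data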;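 further: plate controls were DMSO wells for no effect and 5 µM unlabelled arrestin peptide for full effect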
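Assay system: GST-AP2 R879A bound to glutathione beads, E. coli-expressed; Medium: PBS with 0.05% Tween 20 and 0.1% BSA; Also added: fluorescein-tagged arrestin peptide at 50 nM final; Timing: 12 min plus 1 h, RT; Measured by: flow cytometry, FL1 (488/535 nm); Evaluation: percent drop in bead-associated FITC signal.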
MT1-MMP act inh = MT1-MMP (human) activation inhibition | GFP/RFP ratio change, % at 20 µM | actives 0.061% (n = 360,000) | HT1080 RFP-PRO-GFP cells, GFP/RFP ratio fluorescence, overnight; percent of plate control window, DMSO zero | P50281;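 active means GFP/RFP ratio change of at least 30% with cell ATP level not reduced by more than half and red fluorescence within 50% of control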
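Assay system: HT1080 RFP-PRO-GFP cells | Dosing: 20 µM single dose, 1% DMSO | Incubation: Cells overnight before dosing, compound overnight, 37 °C, 5% CO2 | Evaluation: GFP/RFP fluorescence ratio | Control set: DMSO-only wells and HT1080 RFP-L50D-GFP cell wells as references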
Rin1-Abl PPI inh = blocks binding of human Rin1 to Abl; TR-FRET Rin1/Abl binding, biochemical; actives 0.4% (n = 360,000); P00519+Q13671; inhibition, % at 7.35 µM; AID 588664; in the data active means inhibition above about 5%, passing the limit was not always enough
Target sequence (P00519 whole entry, looked up): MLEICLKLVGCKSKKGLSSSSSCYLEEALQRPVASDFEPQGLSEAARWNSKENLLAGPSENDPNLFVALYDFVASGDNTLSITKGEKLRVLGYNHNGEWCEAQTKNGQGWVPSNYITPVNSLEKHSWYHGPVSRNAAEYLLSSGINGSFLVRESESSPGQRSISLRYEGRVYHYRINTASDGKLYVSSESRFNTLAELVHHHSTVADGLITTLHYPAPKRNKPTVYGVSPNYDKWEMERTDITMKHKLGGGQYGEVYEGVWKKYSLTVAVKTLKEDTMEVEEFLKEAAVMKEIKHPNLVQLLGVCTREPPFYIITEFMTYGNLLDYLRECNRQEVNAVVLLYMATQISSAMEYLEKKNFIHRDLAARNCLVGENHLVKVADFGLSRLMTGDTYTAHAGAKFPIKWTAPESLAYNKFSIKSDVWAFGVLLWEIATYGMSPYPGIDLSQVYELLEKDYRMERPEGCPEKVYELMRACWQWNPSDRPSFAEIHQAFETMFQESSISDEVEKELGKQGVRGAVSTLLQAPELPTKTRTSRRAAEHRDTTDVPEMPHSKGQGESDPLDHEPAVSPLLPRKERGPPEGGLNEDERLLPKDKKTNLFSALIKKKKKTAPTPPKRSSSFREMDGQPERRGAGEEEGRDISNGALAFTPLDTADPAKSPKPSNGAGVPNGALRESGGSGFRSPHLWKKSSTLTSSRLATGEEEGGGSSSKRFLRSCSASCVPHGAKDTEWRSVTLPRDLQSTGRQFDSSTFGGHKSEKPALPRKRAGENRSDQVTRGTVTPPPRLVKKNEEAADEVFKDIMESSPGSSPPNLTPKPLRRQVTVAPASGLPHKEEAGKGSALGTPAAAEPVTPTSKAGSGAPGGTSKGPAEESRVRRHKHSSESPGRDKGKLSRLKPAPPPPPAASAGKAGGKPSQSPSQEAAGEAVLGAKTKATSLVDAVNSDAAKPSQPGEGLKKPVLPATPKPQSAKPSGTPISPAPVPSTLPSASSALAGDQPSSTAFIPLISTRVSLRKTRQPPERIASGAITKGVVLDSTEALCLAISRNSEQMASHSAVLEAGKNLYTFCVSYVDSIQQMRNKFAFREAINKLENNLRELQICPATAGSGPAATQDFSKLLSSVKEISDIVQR
Target sequence (Q13671 whole entry, looked up): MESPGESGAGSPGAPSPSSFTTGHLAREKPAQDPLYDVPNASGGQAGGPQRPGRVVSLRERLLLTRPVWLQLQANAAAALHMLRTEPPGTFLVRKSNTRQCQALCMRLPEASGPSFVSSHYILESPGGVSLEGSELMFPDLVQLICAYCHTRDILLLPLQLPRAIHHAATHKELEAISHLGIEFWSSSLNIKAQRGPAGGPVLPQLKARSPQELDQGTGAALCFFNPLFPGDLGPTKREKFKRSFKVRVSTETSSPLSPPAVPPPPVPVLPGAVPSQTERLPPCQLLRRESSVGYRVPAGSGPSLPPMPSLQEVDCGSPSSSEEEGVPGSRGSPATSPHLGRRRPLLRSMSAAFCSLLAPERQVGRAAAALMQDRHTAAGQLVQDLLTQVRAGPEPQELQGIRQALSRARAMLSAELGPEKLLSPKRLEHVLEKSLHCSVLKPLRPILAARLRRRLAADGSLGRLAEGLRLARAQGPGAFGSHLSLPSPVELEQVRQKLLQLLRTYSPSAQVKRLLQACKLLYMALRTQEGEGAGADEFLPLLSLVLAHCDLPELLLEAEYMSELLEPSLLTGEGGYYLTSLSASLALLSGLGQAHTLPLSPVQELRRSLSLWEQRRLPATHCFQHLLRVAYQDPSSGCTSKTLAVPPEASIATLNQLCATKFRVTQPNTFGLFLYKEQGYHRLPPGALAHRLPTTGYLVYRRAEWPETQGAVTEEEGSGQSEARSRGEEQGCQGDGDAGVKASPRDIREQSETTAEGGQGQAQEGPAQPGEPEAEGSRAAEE
Tb MetRS inh = Trypanosoma brucei MetRS inhibition; inhibition, % at 11.9 µM; AID 624268; purified T. brucei MetRS, ATP depletion, Kinase-Glo luminescence; actives 0.4% (n = 360,000);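 active means inhibition above a per-plate cutoff of the control wells' mean inhibition plus 3 SD, cut at about 5.5% in these data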;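 further: 0% = DMSO wells median and 100% = median of wells with control inhibitor compound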
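Assay system: T. brucei methionyl-tRNA synthetase, purified | Medium: HEPES buffer with MgCl2, KCl, DTT, spermine, BSA, pyrophosphatase | Compound: 11.9 µM single point | Incubation: 15 min enzyme-compound preincubation, 2 h reaction, 10 min detection, 25 °C | Measured by: Kinase-Glo luciferase luminescence reporting remaining unconsumed ATP | Measure: % inhibition normalized to control-well medians | Replication: Singlicate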
SKN-1 inh = blocks SKN-1 activity in C. elegans; actives 0.49% (n = 360,000); inhibition, % at 21.8 µM; C. elegans VP596 Pgst-4::GFP/RFP ratio, acrylamide-induced, 24 h;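 active means interference check ratio from 0.5 to 1.5 plus GFP to RFP signal ratio inhibition reaching or exceeding a fixed threshold, cut at about 30% in these data, passing the limit was not always enough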
Tb MetRS conf = Trypanosoma brucei MetRS inhibition confirmed | shares compounds with Tb MetRS inh | T. brucei MetRS enzyme, luminescence (ATP depletion) | inhibition, % at 11.9 µM | actives 93% (n = 1,400) | AID 624412; in the data active means inhibition above about 7%
Jurkat tox = counter-screen for T. brucei MetRS inhibitors: Jurkat cell cytotoxicity. shares compounds with Tb MetRS inh. Jurkat cells viability, ATP luminescence. inhibition, % at 8.3 µM. actives 12% (n = 1,400). AID 624413; in the data active means inhibition above about 15%;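 further: 0% = vehicle and 100% = reference inhibitor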
TbMetRS FP orth = inhibits T. brucei methionyl tRNA synthetase in orthogonal FP test; inhibition, % at 11.9 µM; actives 44% (n = 1,400); AID 651607; purified T. brucei MetRS, fluorescence polarization; shares compounds with Tb MetRS inh; in the data active means inhibition above about 17%;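 further: 0% = vehicle wells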
The depositor's hits bear a star; nt = not tested or not shown. An excerpt weighted towards active compounds, which were near 1.6% of everything screened.

SMILES | Arr AP2 block | MT1-MMP act inh | Rin1-Abl PPI inh | Tb MetRS inh | SKN-1 inh | Tb MetRS conf | Jurkat tox | TbMetRS FP orth
COc1ccccc1CCC(=O)Nc1cccc(S(=O)(=O)N2CCOCC2)c1 | 18 | 2 | 6 | 0 | 9 | nt | nt | nt
NC(=S)NN=C1CSSC1 | nt | -29 | 0 | 0 | 3 | nt | nt | nt
C[C@H](O)[C@@H]1C(=O)N2CCc3c([nH]c4ccccc34)[C@@H]2C[C@@H]1N(C)C(=O)Nc1cc(Cl)cc(Cl)c1 | nt | 4 | 0 | 71* | 7 | 91* | 18* | 70*
CCOC(=O)[C@]12CCC=C1N(Cc1ccco1)C(=O)[C@H](CC(=O)N1CCCC1)C2 | nt | -1 | nt | 0 | 13 | nt | nt | nt
O=C(NCc1ccco1)c1cccc(Nc2nc3ccc(Br)cc3[nH]2)c1 | -4 | 2 | 0 | 10* | 12 | 40* | 8 | 32*
COc1cc(C2C(C#N)=C(N)Oc3cc4c(cc32)OCO4)cc(OC)c1OC (stereo not given) | -12 | 12 | 1 | 1 | -4 | nt | nt | nt
CCN(CC)S(=O)(=O)c1ccc(N2CCOCC2)c(NC(=O)c2ccc(F)cc2)c1 | 5 | 3 | -2 | 0 | 2 | nt | nt | nt
Clc1cccc(CSc2nccn2-c2ccccc2)c1 | 44 | 2 | 1 | 0 | 12 | nt | nt | nt
CC(C)(C)OC(=O)C[C@H]1C/C=C\C[C@@H](CC(=O)N(CCO)Cc2ccccc2)C(=O)NC[C@@H](c2ccccc2)OC1=O | -3 | 4 | 0 | 0 | 6 | nt | nt | nt
CC1=C(C(=O)N2CCCCCC2)CC(CC(=O)NCCc2ccccn2)C(=O)N1Cc1ccc(C(C)(C)C)cc1 (stereo not given) | nt | 13 | nt | -1 | 1 | nt | nt | nt
CCN(C(=O)CSc1nnc(Nc2ccccc2)s1)C1CCS(=O)(=O)C1 (stereo not given) | -10 | 1 | 1 | 7.4* | -5 | 16* | -7 | 4
COc1ccccc1CNC(=O)c1ccc2nc(C)c(N(C)Cc3ccc(NC(C)=O)cc3)n2c1 | nt | 1 | 0 | 0 | 19 | nt | nt | nt
CCn1c(COc2ccc(Cl)cc2)nnc1SCc1nc2ccccc2[nH]1 | -4 | -5 | 0 | 54* | 13 | 58* | 12 | 36*
O=C(CSc1ncnc2scc(-c3ccccc3)c12)N1CCN(c2ccccc2F)CC1 | 3 | -10 | -1 | -1 | 0 | nt | nt | nt
Cc1ccc(-c2nnc(N3CCCCC3)c3ccccc23)cc1S(=O)(=O)N(C)C | 4 | -6 | 1 | 0 | 5 | nt | nt | nt
C1=C(CCNc2ncnc3c2[nH]c2ccccc23)CCCC1 | 4 | -11 | -3 | 79* | 14 | 97* | 56* | 76*
CCOC1=C2CN(S(=O)(=O)c3ccc(C)cc3)C(c3ccc(C)cc3)CC2N(S(=O)(=O)c2ccc(C)cc2)C(c2ccccc2)C1 (stereo not given) | nt | 3 | nt | -1 | 9 | nt | nt | nt
CCn1c(NCc2cc(OC)c(OC)c(OC)c2)nc2ccccc21 | -6 | 3 | 2 | 4 | 9 | nt | nt | nt
Cc1cccc(CC(=O)c2c[nH]c3ccccc23)c1 | 10 | -1 | 1 | 11* | -1 | 22* | 10 | 13
COC(=O)c1cc(OC)c(OC)cc1NC(=S)N1CCOCC1 | 33 | 2 | 1 | -1 | 0 | nt | nt | nt
O=C(CCNS(=O)(=O)c1cccc2nonc12)Nc1ccc(Cl)cc1 | 1 | -2 | -1 | 10* | 1 | 21* | 0 | 6
CCOc1ccc(C(=O)Nc2cc(-c3nc4ccccc4[nH]3)ccc2Cl)cc1[N+](=O)[O-] | 3 | -11 | 0 | 7.7* | 6 | 14* | 5 | 15
O=[N+]([O-])c1cccc(COc2ccccc2CN2CCOCC2)c1 | 4 | 3 | -3 | 0 | 0 | nt | nt | nt
COc1ccc2c(c1)CCC(C)N2C(=O)C(=O)c1c[nH]c2ccccc12 (stereo not given) | 9 | 3 | -7 | 12* | 2 | 17* | 15 | 10
O=C(NCc1cccc(Cl)c1)NCc1cccc(Cl)c1 | 7 | nt | 1 | 6.2* | 2 | 9.3* | 9 | 8
SMILES | Arr AP2 block | MT1-MMP act inh | Rin1-Abl PPI inh | Tb MetRS inh | SKN-1 inh | Tb MetRS conf | Jurkat tox | TbMetRS FP orth
NC(=O)Cc1ccc(OCc2nn[nH]n2)cc1 | nt | -2 | 2 | 0 | -14 | nt | nt | nt
Cc1ccc(N2CC(C(=O)OCC(=O)Nc3c(C)cccc3C)CC2=O)cc1 (stereo not given) | nt | -3 | 4 | 0 | -11 | nt | nt | nt
COc1cc(/C=C/C(=O)OCC(=O)c2c[nH]c3ccccc23)ccc1OC(F)F | -2 | -2 | 2 | 6.3* | 10 | 13* | -1 | 36*
COc1ccccc1N1CCN(C2=NS(=O)(=O)c3ccccc32)CC1 | 11 | -2 | 3 | -1 | -10 | nt | nt | nt
O=C(COC(=O)c1cc(-c2cccc3ccccc23)nc2ccccc12)NC1CCS(=O)(=O)C1 (stereo not given) | -4 | -13 | -28 | -1 | 44 | nt | nt | nt
O=C(Cc1cccc(Cl)c1)Nc1ccc(Br)cc1 | 2 | 3 | -3 | 40* | -2 | 61* | -1 | 39*
O=C(Nc1ccc(F)cc1)c1ccc(-n2cncn2)c([N+](=O)[O-])c1 | 20 | 5 | 5 | 34* | -2 | 48* | 22* | 28*
Cc1c(NS(=O)(=O)c2cc(C(=O)NCc3cccnc3)ccc2Cl)c(=O)n(-c2ccccc2)n1C | -13 | 1 | 0 | 0 | -3 | nt | nt | nt
COc1ccc(-n2cc(CNCCCn3ccnc3)c(-c3cccc(F)c3)n2)cc1 | -3 | 3 | -2 | 16* | 5 | 5 | 4 | 4
COc1ccc(S(=O)(=O)NNC(=O)c2cc3cc4ccccc4nc3s2)cc1 | 22 | -3 | 0 | 5.8* | 8 | 14* | -3 | 14
Cc1[nH][nH]c(=O)c1C(c1ccc(-c2ccc(F)cc2)o1)c1c(C)[nH][nH]c1=O | -2 | -3 | 3 | 1 | -10 | nt | nt | nt
CC(=O)c1cccc(-c2ccnc3c2CC(C(=O)Nc2ccc(Cl)cc2)O3)c1 (stereo not given) | nt | 0 | 3 | 19* | 6 | 46* | 21* | 22*
CCCCSc1nnc2[nH]c(=O)cc(N)n12 | -9 | 3 | 3 | -1 | -4 | nt | nt | nt
COc1ccc(NC(=O)c2cc(-c3cc(F)ccc3OCC3CCCO3)n[nH]2)c(C)c1 (stereo not given) | nt | -7 | -4 | 0 | 12 | nt | nt | nt
Brc1cnc2nc(SCc3nc4ccccc4[nH]3)[nH]c2c1 | -1 | 2 | -1 | 57* | 25 | 85* | -2 | 65*
COc1ccccc1Cc1c(-c2ccc(C#N)cc2)nc2c(C)cc(Br)cn12 | nt | -6 | -136 | -1 | 12 | nt | nt | nt
Cc1nc(NC(=O)CSc2ccc(-c3nc4ccccc4[nH]3)cn2)sc1C | 2 | 5 | -8 | 19* | 17 | 36* | 12 | 11
O=C(Cc1c(F)cccc1Cl)Nc1cc(S(=O)(=O)N2CCOCC2)ccc1N1CCCC1 | 1 | -3 | 0 | 0 | 10 | nt | nt | nt
